ChEMBL document CHEMBL1157165, “Design and synthesis of dual inhibitors of HIV reverse transcriptase and integrase: introducing a diketoacid functionality into delavirdine” (Bioorg Med Chem, 2008)

Legend:
[1] = tested on: Human immunodeficiency virus 1; experiment: Antiviral activity against HIV1 by cell-based assay; type: functional, organism-based
Outline: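 Cytoprotection assay: CEM-SS cells or human PBMCs mixed with HIV-1 strain IIIB or RF in presence of compound, 6 days. Virus pre-titered to give 70–95% loss of viability in virus-control wells; cell, toxicity and colorimetric controls included. Viability by MTS or XTT dye reduction; EC50 = concentration inhibiting virus replication by 50%.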

[2] = Inhibition of HIV reverse transcriptase; parameters: species or system Human immunodeficiency virus
Outline: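 Scintillation proximity assay: beads carry a biotin-linked poly(A) template with oligo(T) primer. Reaction incubated 3 h at 37 °C, stopped with stop buffer, counted 1 min per sample on a beta counter; IC50 reported.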

[3] = Inhibition of HIV integrase expressed in Escherichia coli BL21; parameters: species or system Human immunodeficiency virus
Outline: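 IN made in E. coli BL21(DE3) by IPTG induction. 600 nM IN stock in 10 mM HEPES pH 7.5, 10 mM MnCl2, 1 mM DTT, 10% glycerol, BSA, Brij-35, preincubated with compound or DMSO 10 min at room temperature. Reaction started with annealed 5'-biotin/3'-cy5 duplex (50 nM stock), 2 h at 37 °C. Product captured on streptavidin plate, washed with NaOH denaturing buffer, eluted in formamide, fluorescence read.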

| Structure (SMILES) | EC50 [1] | IC50 [2] | IC50 [3] |
| --- | --- | --- | --- |
| CC(C)Nc1cccnc1N1CCN(C(=O)c2[nH]c3ccc(C(=O)/C=C(\O)C(=O)O)cc3c2Cl)CC1 | 0.98 µM | 1.1 µM | 4.7 µM |
| CC(C)Nc1cccnc1N1CCN(C(=O)c2[nH]c3c(C(=O)/C=C(\O)C(=O)O)cccc3c2Br)CC1 | > 10 µM | > 100 µM | 75 µM |
| CC(C)Nc1cccnc1N1CCN(C(=O)c2[nH]c3c(C(=O)/C=C(\O)C(=O)O)cccc3c2Cl)CC1 | > 10 µM | > 100 µM | > 100 µM |
| CC(C)Nc1cccnc1N1CCN(C(=O)c2cc3cccc(C(=O)/C=C(\O)C(=O)O)c3[nH]2)CC1 | > 10 µM | > 100 µM | > 100 µM |

Compounds with a lower EC50 [1], results first:

| EC50 [1] | IC50 [2] | IC50 [3] | Structure (SMILES) |
| --- | --- | --- | --- |
| 0.79 µM | 0.12 µM | 3.9 µM | CC(C)Nc1cccnc1N1CCN(C(=O)c2[nH]c3ccc(C(=O)/C=C(\O)C(=O)O)cc3c2Br)CC1 |
| 0.52 µM | 0.0059 µM | 11 µM | CC(C)Nc1cccnc1N1CCN(C(=O)c2cc3cc(C(=O)/C=C(\O)C(=O)O)ccc3[nH]2)CC1 |
| 0.021 µM | 0.036 µM | > 100 µM | CC(C)Nc1cccnc1N1CCN(C(=O)c2cc3cc(NS(C)(=O)=O)ccc3[nH]2)CC1 [DELAVIRDINE] |
